# Screening results as filed in PubChem BioAssay.
# Compounds with a hit are over-represented: about 2.3% of the library has one in this group of screens.
# TRPC6 act: mouse TRPC6 channel activators, primary screen, cell-based, HEK293, membrane potential dye; Short transient receptor potential channel 6 (Mus musculus), Q61143; HEK293-TRPC6 membrane potential dye fluorescence; hits give high values; B-score at 10 µM; 0.13% of 310,000 active; AID 2550, 2010;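 active means B-score of the integrated fluorescence ratio above library mean plus 3 SD, and starting fluorescence ratio within library mean plus 5 SD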;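 further: higher score means more depolarization so channel activation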
# Target sequence (Q61143 whole entry, looked up): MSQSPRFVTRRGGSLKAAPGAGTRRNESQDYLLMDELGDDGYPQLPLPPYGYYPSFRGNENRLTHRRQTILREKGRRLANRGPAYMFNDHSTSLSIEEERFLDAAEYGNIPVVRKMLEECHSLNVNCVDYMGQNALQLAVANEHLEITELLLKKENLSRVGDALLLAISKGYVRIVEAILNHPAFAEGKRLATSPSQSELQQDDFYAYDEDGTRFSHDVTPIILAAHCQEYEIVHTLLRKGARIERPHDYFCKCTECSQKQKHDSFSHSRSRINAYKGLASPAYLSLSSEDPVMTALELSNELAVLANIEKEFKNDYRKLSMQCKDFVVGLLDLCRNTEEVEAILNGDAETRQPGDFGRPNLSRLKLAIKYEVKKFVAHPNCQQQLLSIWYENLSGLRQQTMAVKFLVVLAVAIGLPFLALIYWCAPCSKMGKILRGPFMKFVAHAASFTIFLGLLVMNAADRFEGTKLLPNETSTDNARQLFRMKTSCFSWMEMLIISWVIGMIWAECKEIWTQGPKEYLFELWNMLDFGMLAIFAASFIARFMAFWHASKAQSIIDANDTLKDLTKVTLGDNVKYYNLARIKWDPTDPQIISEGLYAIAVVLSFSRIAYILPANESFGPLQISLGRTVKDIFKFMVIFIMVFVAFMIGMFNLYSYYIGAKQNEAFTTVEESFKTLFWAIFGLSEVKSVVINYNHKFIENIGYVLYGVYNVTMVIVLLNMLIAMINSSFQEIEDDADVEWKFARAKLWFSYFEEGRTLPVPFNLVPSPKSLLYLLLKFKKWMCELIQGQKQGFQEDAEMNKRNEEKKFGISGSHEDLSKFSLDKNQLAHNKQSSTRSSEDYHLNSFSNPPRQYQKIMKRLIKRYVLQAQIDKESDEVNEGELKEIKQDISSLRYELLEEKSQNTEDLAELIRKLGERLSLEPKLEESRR
# TRPC4 inh: inhibitors of mouse TRPC4 channel, primary screen, Fluo4 calcium, HEK293 TRPC4beta/mu-opioid cells | B-score at 10 µM | AID 2247, 2010 | DAMGO-evoked Fluo4 calcium flux; hits give low values | 0.39% of 300,000 active;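 active means B-score over 3 SD under the library average, no early fluorescence shift, positive overall ratio signal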
#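 Test system – stable TRPC4beta/mu-opioid receptor HEK293 cells · Probe or stimulus – DAMGO, a submaximal dose followed by a maximal one · Dosing – one concentration per compound · Signal – Fluo4 calcium fluorescence by kinetic imaging, 5 s 1 Hz baseline · Evaluation – per-well B score of integrated baseline-normalized Fluo4 ratio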
# CR mimetic SO: reduction of superoxide in aged yeast, primary screen, HTS; S. cerevisiae aged cells, superoxide DHE fluorescence; hits give low values; superoxide response (% of plate mean), % at 10 µM; 0.18% of 330,000 active; AID 2690, 2010;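 active means superoxide response under a set limit, about three screen SD below normal, cut at about 65% in these data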;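 further: yeast aged for seven days with compound at 30 °C before DHE staining; 100% = average MFI of all compound-treated wells on the plate with controls excluded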
# TRPC4 PAM: positive allosteric modulators of TRPC4, primary screen, cell-based, mouse TRPC4beta, HEK293 mu-opioid, Fluo-4 calcium; Short transient receptor potential channel 4 (Mus musculus), Q9QUQ5; DAMGO EC20, Fluo-4 Ca2+ flux; hits give high values; B-score at 10 µM; 0.42% of 310,000 active;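 active means B-score of calcium response area above 5 SD of library B-scores, with initial fluorescence ratio within 5 SD of library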;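 further: B-score of integrated fluorescence ratio over time as area under calcium response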
# TRPC6 inh: mouse TRPC6 channel inhibitors, primary screen, cell-based, HEK293, membrane potential dye; Short transient receptor potential channel 6 (Mus musculus), Q61143; ACh-evoked depolarization; hits give low values; B-score at 10 µM; 1.1% of 310,000 active;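 active means B-score under library mean minus 3 SD, initial fluorescence not abnormally high, positive integrated signal ratio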;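 further: B-score derived from integrated fluorescence ratio over the kinetic read; more negative B-score means stronger inhibition of depolarization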
# TRPC4 act: activators of mouse TRPC4 channel, primary screen, Fluo4 calcium, HEK293 TRPC4beta/mu-opioid cells; AID 2237, 2010; Short transient receptor potential channel 4 (Mus musculus), Q9QUQ5; B-score at 10 µM; Fluo4 calcium fluorescence; hits give high values; 0.49% of 310,000 active;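 active means B-score above 5 SD of library B-scores, and initial fluorescence ratio not above library mean plus 5 SD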;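 further: positive B-score marks a calcium rise read as TRPC4 activation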
#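 Material: HEK293 stable line with TRPC4beta plus mu-opioid receptor; technique: Fluo4 calcium-sensitive dye fluorescence, kinetic, 1 Hz baseline; timing: Fluo4 dye loading 45 min at room temperature, 110 s recording; controls: assay buffer as low control, maximal DAMGO as high control; read-out: integrated baseline-normalised fluorescence ratio, converted to per-well B score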
# TRPC4 sel inh 2: second selectivity test of TRPC6 inhibitors: effect on mouse TRPC4; shares compounds with TRPC6 inh; HEK293 TRPC4/MOR, membrane potential dye fluorescence; channel activated by saturating DAMGO dose; inhibition, % at 10 µM; 42% of 920 active;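 active means compounds whose fluorescence signal differed from control wells by over 3 SD, either direction, in both duplicate plates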
# TRPC4 spec: mouse TRPC4 modulation by TRPC6 hits, confirmation, selectivity assay for TRPC6 inhibitor project, cell-based, HEK293 TRPC4/mu-opioid, membrane potential dye; membrane potential fluorescence; 61% of 920 active; AID 2777, 2010; activity change, negative = inhibition, % at 10 µM; shares compounds with TRPC6 inh;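 active means rise or fall in signal beyond 3 SD of buffer-only wells in both replicate plates, either sign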;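 further: integrated kinetic ratio of fluorescence range over baseline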
# HEK293 MPD ctr 2-1: nonspecific membrane potential effects, parental HEK293, confirmation, counter-screen for TRPC6 inhibitor project, cell-based, second counter screen. shares compounds with TRPC6 inh. parental HEK293 membrane potential dye fluorescence; maximal acetylcholine challenge after compound addition. signal change vs control, % at 10 µM. 31% of 920 active. AID 2779, 2010;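 active means membrane potential signal moving either way by over 3 SD of the maximum-effect control, in both duplicate plates, meaning non-specific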
# HEK293 MPD ctr-1: membrane potential modulation in parental HEK293, confirmation, counter-screen for TRPC6 inhibitor project, cell-based | AID 2780, 2010 | 60% of 920 active | membrane potential signal change, % at 10 µM | parental HEK293 membrane potential dye fluorescence | shares compounds with TRPC6 inh;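 active means membrane potential signal shifting up or down by more than 3 SD of buffer-only wells, on both duplicate plates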
# HEK293 MPD ctr-2: parental HEK293 membrane potential modulation, confirmation, counter-screen for TRPC6 modulator project, cell-based; shares compounds with TRPC6 inh; membrane potential signal change, % at 10 µM; AID 488924, 2010; membrane potential dye fluorescence; 51% of 2,400 active;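 active means membrane potential signal moves up or down beyond 5 SD from buffer-only wells, on both duplicate plates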
# HEK293 MPD ctr 2-2: parental HEK293 nonspecific activity of TRPC6 modulators, second screen | shares compounds with TRPC6 inh | inhibition, % at 10 µM | membrane potential dye fluorescence; after compound, maximal acetylcholine stimulation | 14% of 2,400 active;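 active means membrane potential signal drops by more than 5 SD from the mean control signal, in both duplicate plates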;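 further: plate controls were acetylcholine ECmax control wells for no effect and buffer only wells for full effect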
# TRPC4 ctr mod: TRPC4 modulation by TRPC6 hit compounds, confirmation, selectivity assay for TRPC6 modulator project, cell-based, HEK293 TRPC4/mu-opioid, membrane potential dye, mouse; shares compounds with TRPC6 inh; membrane potential fluorescence; percent change from control (negative = decrease, positive = increase), % at 10 µM; 69% of 2,400 active; AID 488927, 2010;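 active means membrane potential signal moved up or down beyond 5 SD of buffer control wells, in both duplicate plates, actives on both sides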;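 further: plate controls were assay buffer wells for no effect and DAMGO maximal-effect wells for full effect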
# TRPC4/MOR inh 2: mouse TRPC4 off-target activity of TRPC6 modulators, second screen; shares compounds with TRPC6 inh; HEK293 TRPC4/mu-opioid, membrane potential dye fluorescence; stimulated with maximal-effect DAMGO; inhibition, % at 10 µM; 55% of 2,400 active; AID 488928;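 active means drop in membrane potential signal beyond 5 SD of the control wells in both duplicate plates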;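 further: TRPC4 counter screen for TRPC6 hits run under conditions tuned for TRPC6 not TRPC4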
# TRPC6 block conf: mouse TRPC6 channel inhibitors, confirmation, HEK293 cells, membrane potential dye, duplicate; shares compounds with TRPC6 inh; ACh-evoked depolarization; inhibition, % at 10 µM; 43% of 3,300 active;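 active means fluorescence ratio falls more than 5 SD below the full-stimulation control mean, in both duplicate runs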;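 further: integrated fluorescence ratio of peak minus minimum over baseline after agonist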
# TRPC6 act conf: mouse TRPC6 channel activators, confirmation, HEK293 cells, membrane potential dye, duplicate | HEK293-TRPC6 membrane potential dye fluorescence, FDSS | shares compounds with TRPC6 inh | activation, % at 10 µM | 11% of 2,800 active;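 active means ratio signal rise beyond 5 SD above unstimulated control wells' mean, seen in both duplicate runs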;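 further: plate controls were buffer EC0 wells for no effect and acetylcholine ECmax response for full effect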
# Starred values were filed as active, the others as inactive; i = inactive; · = no result shown; + = active, no number.
SMILES,TRPC6 act,TRPC4 inh,CR mimetic SO,TRPC4 PAM,TRPC6 inh,TRPC4 act,HEK293 MPD ctr-2,HEK293 MPD ctr 2-2,TRPC4 ctr mod,TRPC4/MOR inh 2,TRPC6 block conf,TRPC6 act conf,others
COc1ccc(Br)cc1CN1CCCC(C(=O)N2CCCCC2)C1 (stereo not given),i,i,98,i,i,i,·,·,·,·,·,·,
O=C(COC(=O)CCC(NC(=O)OCc1ccccc1)C(=O)OCC(=O)Nc1ccccc1)Nc1ccccc1 (stereo not given),i,i,97,i,i,i,·,·,·,·,·,·,
CN1CC(c2ccccc2Cl)C2(COc3ccccc3C2=O)C12C(=O)Nc1ccccc12 (stereo not given),i,i,97,i,i,i,·,·,·,·,·,·,
CC(C)CNC(=S)NC1CC2CCCC(C1)N2C1CCCCC1 (stereo not given),i,i,99,i,i,i,·,·,·,·,·,·,
CCOC(=O)c1cnc2ccc(OC)cc2c1Nc1ccc2c(c1)OCCO2,i,i,102,i,-7.5*,i,·,·,·,·,i,i,TRPC4 sel inh 2=i;TRPC4 spec=-14%*;HEK293 MPD ctr 2-1=i;HEK293 MPD ctr-1=-292%*
COc1ccc(CCNC(=O)c2cc3c(=O)n4ccccc4nc3n(CCCN3CCOCC3)c2=N)cc1,i,i,114,i,-7.4*,i,·,·,·,·,i,i,TRPC4 sel inh 2=i;TRPC4 spec=i;HEK293 MPD ctr 2-1=-64%*;HEK293 MPD ctr-1=i
Cc1c(Cl)cccc1NC(=O)C1=COCCO1,i,i,99,i,i,i,·,·,·,·,·,·,
CN1CCN(c2ccc(S(=O)(=O)N3CCCCC3)cc2NC(=O)c2ccc3ccccc3c2)CC1,i,i,101,i,i,i,·,·,·,·,·,·,
CN(C)CCCOC(=O)C1c2ccccc2Oc2ccccc21,i,i,117,i,-8.5*,i,·,·,·,·,63%*,·,TRPC4 sel inh 2=i;TRPC4 spec=7.3%*;HEK293 MPD ctr 2-1=28%*;HEK293 MPD ctr-1=7.4%*
COc1ccc(-c2nnc3sc(C4CCCCC4)nn23)cc1OC,13*,i,103,i,i,i,144%*,i,40%*,i,i,86%*,
CCN(CC)CCNC(=O)c1cc2c(=O)n(C)c3ccccc3c2s1,i,i,92,i,i,i,·,·,·,·,·,·,
CCOC(=O)c1cn(CC(=O)Nc2cccc(Cl)c2C)nn1,i,i,92,i,i,i,·,·,·,·,·,·,
COc1ccc(C(C(=O)NC2CCCC2)N(C(=O)c2snc(C(N)=O)c2N)c2ccccc2OC)cc1OC (stereo not given),i,i,91,i,i,i,·,·,·,·,·,·,
COc1ccc(N2CCN(CC(O)COc3ccc(C)c(C)c3)CC2)cc1 (stereo not given),i,i,95,i,-6.1*,i,i,i,i,48%*,i,i,
Cc1cc(C)c2nc3nc(C)c(C)cc3c(N)c2c1,i,i,·,i,-5.8*,i,i,i,-25%*,34%*,59%*,i,
C/C(=N/OC(=O)c1c(-c2c(Cl)cccc2Cl)noc1C)c1cnccn1,i,i,104,i,-8.1*,i,·,·,·,·,69%*,i,TRPC4 sel inh 2=i;TRPC4 spec=i;HEK293 MPD ctr 2-1=27%*;HEK293 MPD ctr-1=i
CN1\C(=C/C=C/C=C/C=[N+](C)C)C(C)(C)c2ccccc21,i,i,·,i,-5.2*,i,533%*,i,-20%*,32%*,48%*,i,
CCOC(=O)C1=C(C)N=c2s/c(=C/c3ccc(OCC(=O)O)cc3)c(=O)n2C1c1ccc(OC)cc1OC (stereo not given),16*,i,103,i,i,i,+,i,62%*,i,i,132%*,
COc1ccc([C@@H]2[C@@H]3C(=O)N(C(C)(C)C)C(=O)[C@@H]3[C@]3(Cc4ccccc4)C(=O)N(c4ccc(Br)cc4)C(=O)N23)cc1,i,i,104,i,-6.1*,i,i,i,i,i,i,i,
CCOc1ccc(/C=C/C(=O)Oc2ccc(OC)cc2)cc1,i,i,101,i,i,i,·,·,·,·,·,·,
Cc1ccc([N+](=O)[O-])cc1N=Nc1c(-c2ccc([N+](=O)[O-])cc2)[nH]n(C(N)=S)c1=O,i,i,·,i,-6.4*,i,i,i,i,48%*,48%*,i,
